# Measurements taken from paper PMC2805915 (Nature medicine, 2009).
# What was measured:
# [1] = test system: Bcl6-dependent DLBCL cell lines; assay: Growth inhibition determination; type: cell-based, human; conditions: read-out: GI50 (concentration that inhibited the growth of the cell lines by 50% compared to control); 48 h; group of seven Bcl6-dependent DLBCL cell lines
# Outline: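 Cells seeded so untreated controls stayed in exponential growth through the 48 h exposure, then treated with 0.1–10 μM test compound or water vehicle in 10% serum medium. Viability read by resazurin reduction fluorescence (560Ex/590Em), with viable cells calculated from a standard curve and 6 replicates per condition, and verified by sulforhodamine B or ATP luminescence. Values normalized to controls. Experiments in triplicate. GI50 taken from dose-effect curves and reported as mean with 95% CI.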
# [2] = test system: Bcl6-independent DLBCL cell lines; assay: Growth inhibition determination; type: cell-based, human; conditions: read-out: GI50 (concentration that inhibited the growth of the cell lines by 50% compared to control); 48 h; group of four Bcl6-independent DLBCL cell lines
# Bcl6 [3] = assay: Bcl6 immunoblot in DLBCL cells; type: cell-based, human
# Outline: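 Farage, OCI-Ly7 and SU-DHL4 cells exposed 24 h to 0.1, 0.25, 0.5 or 1 μM test compound; OCI-Ly7 also given 0.5 μM for 4, 6, 12, 18, 24 and 48 h. Compound added from concentrated stock to 10% serum medium. Lysates immunoblotted for Bcl6 with N-terminal (N3) and C-terminal (C19) antibodies, actin as loading control.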
# Bcl6 [4] = assay: Protein decay determination; type: cell-based, human; conditions: OCI-Ly7; 0.5 µM PU-H71 after Cycloheximide 5 μM
# Outline: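 OCI-Ly7 cells, control or test-compound treated, incubated with 5 μM cycloheximide over a time course. Bcl6 and actin immunoblotted at each point; Bcl6/actin ratio quantified by densitometry with untreated cells set at 100% and plotted against time.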
# BCL6 mRNA = assay: mRNA decay determination; type: cell-based, human; conditions: OCI-Ly7; versus vehicle-treated cells
# Outline: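 OCI-Ly7 cells pretreated 2 h with 0.5 μM test compound or control, then actinomycin D added for a time course. BCL6 mRNA quantified by QPCR against a standard curve, normalized to untreated cells; three independent experiments averaged to derive half-life.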
# [5] = test system: primary human DLBCL cells; assay: Primary cells treatment, viability; type: cell-based; conditions: 2.5 μM; 48 h; versus vehicle-treated controls
# Outline: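 Lymph node biopsies disrupted physically and separated by density gradient; cells kept in 80% RPMI/20% human serum with antibiotics, L-glutamine and HEPES. Exposed in triplicate to 2.5 μM test compound or water for 48 h. Viability read by ATP luminescence and dye exclusion, expressed as percent of vehicle control.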
# Pharmacokinetic = type: in vivo; conditions: Farage xenograft mice, 75 mg per kg i.p.
# Outline: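 Mice bearing 1 cm3 Farage xenografts received a single 75 mg/kg i.p. dose of test compound; killed at 6, 12 and 24 h alongside controls. Serum, tumor and normal tissues assayed for compound concentration by HPLC-MS.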
# OCI-Ly7 xenografts = assay: Mice xenotransplant study, OCI-Ly7; type: in vivo, SCID mice; conditions: 75 mg per kg per day; 20 days
# SU-DHL6 xenograft = assay: Mice xenotransplant study, SU-DHL6; type: in vivo, SCID mice; conditions: 75 mg per kg per day; 20 days
# Outline: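 Additional cohort of SCID mice with s.c. OCI-Ly7 or SU-DHL6 xenografts held until mean tumor volume reached 500 mm3, then given test compound i.p. for 20 days; tumor volume followed by caliper every other day.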
# Toledo xenografts = assay: Mice xenotransplant study, Toledo; type: in vivo, SCID mice; conditions: Bcl6-independent; similar dose (75 mg per kg per day)
# [6] = test system: Farage, OCI-Ly7 and SU-DHL4 DLBCL xenografts; assay: Mice xenotransplant study, pooled; type: in vivo, SCID mice; conditions: 75 mg per kg per day
# Outline: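 Male SCID mice, 6–8 weeks old, injected s.c. in the left flank with 10^7 low-passage DLBCL cells. At palpable size (about 75–100 mm3, 24–33 days), pairs were randomized to vehicle or 75 mg/kg/day test compound i.p. (reconstituted in sterile water) for 10 days, n = 5 per arm per line. Caliper volume was measured every other day as (smallest diameter² × largest)/2. Mice were euthanized when ≥2 of 10 tumors reached 20 mm. Tumors were weighed and TUNEL-scored as apoptotic/total cells. Survival ran from treatment start to death or tenfold volume rise, by Kaplan-Meier with Cox's F test.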
# [7] = Toxicity in xenografted mice; type: in vivo, SCID mice; conditions: 75 mg per kg per day, 10 days
# Outline: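 Xenografted SCID mice dosed i.p. at 75 mg/kg/day were weighed every other day. At euthanasia, blood was collected and tumors and other tissues were harvested, weighed and examined microscopically by pathologists.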
# Mice toxicity studies = type: in vivo, Balb/c mice; conditions: 50 or 75 mg per kg per day; 10 days
smiles,measurement,setting,value
CC(C)NCCCn1c(Sc2cc3c(cc2I)OCO3)nc2c(N)ncnc21 [PU-H71],GI50,[1],1.39 µM
same,GI50,[2],71 µM
same,Bcl6 protein abundance,"Bcl6 [3]; 24 h, 0.1-1 μM, Farage, OCI-Ly7 and SU-DHL4",dose-dependent reduction
same,"Bcl6 protein (immunoblot, antibodies N3 and C19)","Bcl6 [3]; OCI-Ly7, 0.5 μM, after 18 h",barely detectable
same,time for relative Bcl6 protein abundance to decrease from 100% to 50%,Bcl6 [4],5 h
same,increase in Bcl6 mRNA decay rate,BCL6 mRNA,32%
same,cases among 21 DLBCLs with greater than 25% loss of viability,[5],19
same,PU-H71 concentration in tumor,Pharmacokinetic; 6 h,42.1 µg/g
same,PU-H71 concentration in tumor,Pharmacokinetic; 12 h,27.6 µg/g
same,PU-H71 concentration in tumor,Pharmacokinetic; 24 h,12 µg/g
same,PU-H71 in serum,Pharmacokinetic; after the 6 h timepoint,undetectable
same,tumor volume in steady phase,OCI-Ly7 xenografts,~500 mm^3
same,tumor volume,SU-DHL6 xenograft,≤ 100 mm^3
same,effect on xenograft growth,Toledo xenografts,no effect
same,DLBCL size and weight compared to control,[6]; 10 days,potently reduced
same,survival (tumor growth to critical mass as surrogate) v controls,"[6]; n = 15, Cox's F test P < 0.0001",significantly prolonged
same,"toxicity from behavioral, macroscopic or microscopic standpoints",[7],no evidence of toxicity
same,"hematologic, renal or hepatic toxicity (blood counts, chemistry, liver function, thyroid hormone)",Mice toxicity studies,"no evidence of hematologic, renal or hepatic toxicity"
same,macroscopic or microscopic toxicity,Mice toxicity studies,no evidence of macroscopic or microscopic toxicity
